# UCH37 DUB inh = blocks the human deubiquitinase UCH37; Q9Y5K5; purified proteasome/UCH37, Ub-AMC cleavage fluorescence; inhibition, % (concentration not given with the values); 330,000 tested, 0.33% active; AID 588478;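 active means mean inhibition over replicate wells above about 20%, limit read from the data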;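 further: 0% = compound-free wells with enzyme and 100% = wells lacking proteasome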
#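 Material: human UCH37 enzyme supplied as purified proteasome complex. Measure: % inhibition of Ub-AMC cleavage fluorescence. Medium: pH 7.4 Tris-HCl (50 mM) with ovalbumin, ATP-MgCl2, DTT. Times: 30 min preincubation with enzyme, 25 min cleavage at room temperature. Detection: AMC fluorescence intensity at 355/460 nm.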
# NadD inh = inhibitors of Staphylococcus aureus NadD; purified NadD enzyme, colorimetric absorbance read-out; inhibition, % at 20 µM; 360,000 tested, 0.78% active; in the data active means inhibition above about 26%
# SENP1 inh = blocks the human SENP1 SUMO protease catalytic domain; Q9P0U3; inhibition, % at 10 µM; 360,000 tested, 0.21% active; recombinant SENP1 catalytic domain, CyPet-SUMO1-YPet FRET cleavage;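 active means inhibition at least 30% at 10 µM, raw YFP signal under a set limit, fluorescence ratio 0.5 to 1.5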;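 further: 0% = enzyme with DMSO and 100% = no enzyme wells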
# Target sequence (Q9P0U3 419-644 limits assumed): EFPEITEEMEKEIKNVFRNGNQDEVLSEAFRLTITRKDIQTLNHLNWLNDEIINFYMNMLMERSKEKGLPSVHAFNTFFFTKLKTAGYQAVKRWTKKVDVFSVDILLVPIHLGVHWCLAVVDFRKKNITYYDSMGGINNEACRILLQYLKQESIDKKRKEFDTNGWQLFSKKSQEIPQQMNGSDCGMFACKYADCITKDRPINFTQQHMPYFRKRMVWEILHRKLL
#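 material = recombinant human SENP1 catalytic domain, His6-tagged | quantity = 20 pM enzyme | reagent = 25 nM SUMO1 FRET substrate | compound dosing = 10 µM single point, 0.5% DMSO | timing = 50 min enzyme reaction, room temperature, light-protected | detection = FRET, CFP and YFP emission | control set = no-enzyme low, enzyme-DMSO high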
# ATG4B inh = ATG4B (human) cysteine protease inhibition | Q9Y4P1 | ATG4B cleavage of LC3-PLA2, NBD-HPC fluorescence, 1 h | inhibition, % at 8.33 µM | 340,000 tested, 0.51% active | AID 504462; in the data active means inhibition above about 40%
# Target sequence (Q9Y4P1 whole entry, looked up): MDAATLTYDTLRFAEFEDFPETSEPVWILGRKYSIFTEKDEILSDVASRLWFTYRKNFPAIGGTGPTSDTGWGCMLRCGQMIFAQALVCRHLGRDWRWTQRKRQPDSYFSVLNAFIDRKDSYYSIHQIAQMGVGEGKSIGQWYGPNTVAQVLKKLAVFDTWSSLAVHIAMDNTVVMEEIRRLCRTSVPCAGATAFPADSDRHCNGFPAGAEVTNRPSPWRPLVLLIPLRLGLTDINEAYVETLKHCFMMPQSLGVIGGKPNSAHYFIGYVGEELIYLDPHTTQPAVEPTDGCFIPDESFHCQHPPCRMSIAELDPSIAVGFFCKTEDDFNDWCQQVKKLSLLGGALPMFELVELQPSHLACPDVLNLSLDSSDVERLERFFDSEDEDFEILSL
# GRIN3A LBD mod = NR3A (human) ligand-binding domain modulation; NR3A LBD differential scanning fluorimetry, Tm shift; 0% = protein alone, 100% = glycine-bound protein; Tm shift relative to glycine control, % at 25 µM; 340,000 tested, 2.5% active;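 active means melting temperature shift of at least 10% of the positive control shift, at one fixed dose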
# Numbers without * were called inactive; x = no result given. Hits are enriched below; roughly 3.6% of the tested compounds scored in any of these assays.
SMILES,UCH37 DUB inh,NadD inh,SENP1 inh,ATG4B inh,GRIN3A LBD mod
O=C(Cn1ncc2c([nH]c3ccccc32)c1=O)NCCCN1CCN(c2ccccc2)CC1,7,8,1,-2,-2
Cc1[nH]c2ccccc2c1C=NO,1,x,x,x,x
CCn1nc(-c2ccccc2)nc2c(=O)n(C)c(=O)nc1-2,99*,-3,-2,80*,-3
O=C1C(=O)c2cccc3cccc1c23,3,-1,0,5,-1
C[C@H]1CCC[C@@H](O)CCCC=Cc2cc(O)cc(O)c2C(=O)O1,0,x,x,x,x
O=C1N(c2cccc(Cl)c2)C(c2ccccc2)N2CCCN12 (stereo unspecified),6,2,2,7,-3
C[C@]12CC[C@@H](O)CC1=CC(=O)C1C2CC[C@]2(C)C(=O)CCC12 (stereo partly specified),x,1,-106,-1,11*
COc1ccc(OC)c(N2C(=O)/C(=C/c3ccco3)C(=O)NC2=S)c1,52*,x,x,87*,1
COC(=O)C1C2c3ccccc3OC1(C)N=c1sc(=Cc3cn(C)nc3C)c(=O)n12 (stereo unspecified),2,x,x,x,x
CNC(=O)ON=Cc1nn(C(=O)C(C)(C)C)cc1Br,3,x,x,x,x
O=[N+]([O-])c1ccc(N(CCO)CCO)c2c1no[n+]2[O-],x,-5,20,x,x
Cc1cccc(N2C(=O)NC(=O)/C(=C/c3ccc([N+](=O)[O-])o3)C2=O)c1,21*,x,x,17,-4
O=c1[nH]c(O)c(N=Nc2cc([N+](=O)[O-])ccc2O)c(=O)[nH]1,23*,4,8,-5,1
CC(C)CCn1c(N)c(C(=O)NCc2cccs2)c2nc3ccccc3nc21,-174,9,-23,-3,18*
COC(=O)C1=C(C(=O)OC)SC2(S1)C(C(=O)OC)=C(C(=O)OC)Sc1c2ssc1=O,x,1,8,2,25*
Cc1ccc(N2C(=O)NC(=O)/C(=C/c3ccc(-c4ccc(C(=O)O)c(Cl)c4)o3)C2=O)cc1,2,42*,-6,4,-1
O=C1NC(=O)C(=Cc2ccc(-c3ccc(Cl)cc3)o2)C(=O)N1,1,39*,1,4,0
Cc1cccc(OP(N)(=O)Oc2cccc(C)c2)c1,1,-1,3,-8,0
O=C1NC(=O)N(c2ccc(Cl)cc2)C(=O)/C1=C\c1ccc(Sc2nc3ccccc3[nH]2)o1,8,55*,-18,23,-2
COc1ccc(Oc2cc(NC(=O)c3nn(C)cc3[N+](=O)[O-])cc([N+](=O)[O-])c2)cc1,4,-6,3,-5,15*
ON=C1/C(=C\c2ccccc2)N2CCC1CC2,3,x,x,x,x
O=C1CC=C2C3CC4N(CCC45c4cc(O)c(O)cc4N1C25)CC3=CCBr (stereo unspecified),x,92*,-3,10,-8
NC(=NN=Cc1ccc(O)cc1O)N[N+](=O)[O-],18,x,x,x,x
CN1C(=O)C(c2ccc([N+](=O)[O-])cc2[N+](=O)[O-])C(=O)N(C)C1=O,11,1,-1,-4,10*
COc1ccc(-c2nc3ccccc3c(=O)n2-c2ccc(OC)cc2)cc1,4,-2,1,-8,1
SMILES,UCH37 DUB inh,NadD inh,SENP1 inh,ATG4B inh,GRIN3A LBD mod
O=C1NC(=S)N(c2ccc(F)cc2)C(=O)/C1=C\c1ccoc1,19,32*,-23,85*,3
CCOC(=O)c1c(-n2c(C)cc(/C=C3\C(=O)NC(=O)N(C)C3=O)c2C)sc2c1CCCC2,-30,13,-1,27,0
OCCN(CC#CC(O)(c1ccccc1)C1CCCC1)CCO (stereo unspecified),32*,13,0,-10,0
CNC(=S)NN=C1C2CN3CCN(C2)CC1(c1ccccc1)C3,3,x,x,x,x
Cc1cccc(OP(=O)(NCc2ccccc2)Oc2cccc(C)c2)c1,-1,6,4,35,17*
CCOc1cc2c(cc1OCC)-n1cccc1C(c1cccc(F)c1F)NC2 (stereo unspecified),5,-10,0,-1,10*
O=c1[nH]c2ccccc2n1C1CCN(CCCC(c2ccc(F)cc2)c2ccc(F)cc2)CC1,2,6,-1,-5,-6
CC(C)CCNC(=O)c1c(N)n(Cc2ccc3c(c2)OCO3)c2nc3ccccc3nc12,-355,16,-22,4,32*
CCC12CN3CCN(CC(C3)C1=NO)C2,2,x,x,x,x
CCOC(=O)c1cc(CC)sc1N=CC1C(=O)NC(=S)NC1=O,5,x,x,x,x
CCN1C[C@]2(COC(=O)c3ccccc3N)CC[C@H](OC)C34[C@@H]5C[C@H]6[C@H](OC)[C@@H]5[C@](O)(C[C@@H]6OC)[C@@](O)([C@H]13)[C@@H](OC)[C@@H]42,-252,2,-6,-13,10*
COc1ccc2c(c1OC)C(=O)OC2c1c(O)n(Cc2ccc(F)cc2)c(=O)[nH]c1=O (stereo unspecified),1,0,-1,12,12*
COC(=O)C1C2c3ccccc3OC1(C)N=c1sc(=Cc3cnn(C)c3C)c(=O)n12 (stereo unspecified),2,x,x,x,x
C[n+]1c2ccccc2nc2ccc(NCCO)cc21,19,10,14,9,-3
CC(C)CC(=NO)c1cn(C)c2ccccc12,4,x,x,x,x
O=C1NC(=S)N(C2CC2)C(=O)/C1=C/c1ccc2c(c1)CCN2CCCCl,6,18,-26,5,-10
CCN1C(=O)/C(=C/c2ccc3c(c2)CCN3CCCCl)C(=O)NC1=S,3,31*,-22,19,0
CC/C(=N\N1CCCCCC1)c1c(O)n(-c2ccc(C)cc2)c(=O)[nH]c1=O,4,-3,-23,-1,21*
CC(C)CC12CN3CCN(CC(C3)C1=NO)C2,5,x,x,x,x
CC12CC[C@H]3[C@@H](CCC4(O)C[C@H](O)CCC34C=NNC(=O)c3ccccc3Cl)C1(O)CCC2C1=CC(=O)OC1 (stereo partly specified),-4,x,x,x,x
CN(C)c1ccc(/C=C2/C(=NO)C3CCN2CC3)cc1,9,x,x,x,x
Oc1c(Cl)cccc1Cc1cc(Cl)cc(Cl)c1O,4,-3,-1,11,12*
CC[C@H](C)C=C(C)/C=C/C1=CC2=C(Cl)C(=O)[C@@](C)(OC(C)=O)C(=O)C2=CO1,20,x,x,x,x
CCOc1cc2c(cc1OCC)-n1cccc1C(c1ccccc1O)NC2 (stereo unspecified),4,-5,3,2,1
COc1ccc(/C=C2\C(=O)NC(=S)N(C)C2=O)cc1C,2,-3,-3,56*,-1
O=c1c2ccccc2nc(/C=C/c2ccccc2O)n1-c1ccccc1O,x,-3,49*,x,x

# Compound activity as filed in PubChem BioAssay.
